# Bioassay records: PubChem, several laboratories
# The list is not random: actives were taken first. Their share in the collection is about 2.6%.
# SENP1 inh: human SENP1 catalytic domain inhibitors, primary screen, biochemical, FRET, uHTS | Sentrin-specific protease 1 (Homo sapiens), Q9P0U3 | recombinant SENP1 catalytic domain, CyPet-SUMO1-YPet FRET cleavage | inhibition, % at 10 µM | hit rate 0.21% among 360,000;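 active means inhibition at least 30% at 10 µM, raw YFP signal under a set limit, fluorescence ratio 0.5 to 1.5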;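 further: 0% = enzyme with DMSO and 100% = no enzyme wells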
#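 Test system: hSENP1 catalytic domain, recombinant; Amount: 20 pM final SENP1 enzyme; Medium: Tris pH 8 buffer plus EDTA, NaCl, BME, BSA, NP40, catalase; Schedule: 50 min enzyme reaction, room temperature, light-protected; Technique: FRET fluorescence in CFP and YFP emission channels; Controls: no-enzyme wells low, DMSO-plus-enzyme wells high control.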
# Platelet DG rel: inhibitors of platelet dense granule secretion, primary screen, cell-based, MLPCN, human platelets | inhibition, %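 (compounds screened at 7.5 µM in platelet-rich plasma)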 | hit rate 0.22% among 300,000 | human platelet-rich plasma, SFLLRN dense granule ATP release, luminescence;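 active means mean replicate score, as percent of positive control, at or above 50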
# SENP8 block-1: SENP8 protease inhibitors, primary screen, biochemical, luminescence. Sentrin-specific protease 8 (Homo sapiens), Q96LD8. AID 2540, 2010. inhibition, % at 10 µM. hit rate 1.2% among 330,000. purified SENP8, Z-RLRGG-aminoluciferin cleavage; in the data active means inhibition above about 50%
# Target sequence (Q96LD8 whole entry, looked up): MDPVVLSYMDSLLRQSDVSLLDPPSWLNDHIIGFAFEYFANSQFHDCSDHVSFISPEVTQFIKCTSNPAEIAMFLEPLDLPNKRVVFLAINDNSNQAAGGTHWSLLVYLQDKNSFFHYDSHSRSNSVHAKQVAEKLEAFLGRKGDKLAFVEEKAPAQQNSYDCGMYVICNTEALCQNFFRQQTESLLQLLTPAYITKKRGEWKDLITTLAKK
# SENP6 inh: SENP6 protease inhibitors, primary screen, biochemical, luminescence, uHTS; Recombinant SENP6 catalytic domain, aminoluciferin luminescence; inhibition, % at 10 µM; hit rate 1.8% among 330,000; AID 2599, 2010;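 active means inhibition above about 50% at the single tested dose, limit read from the data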;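 further: plate controls were DMSO wells with enzyme for no effect and DMSO wells lacking enzyme for full effect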
# SENP8 block-2: human SENP8 protease inhibitors, primary screen, biochemical, fluorescence, Nedd8 protein substrate, uHTS; Sentrin-specific protease 8 (Homo sapiens), Q96LD8; hit rate 0.64% among 360,000; inhibition, % at 20 µM; AID 602440, 2012; recombinant SENP8; in the data active means inhibition mostly above about 40%, no sharp cut-off; inactive means mostly below about 27%
# SENP7 block: SENP7 protease inhibitors, primary screen, biochemical, luminescence, uHTS; Sentrin-specific protease 7 (Homo sapiens), Q9BQF6; recombinant SENP7, Z-RLRGG-aminoluciferin luminescence, 40 min; inhibition, % at 5 µM; hit rate 1.5% among 330,000;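 active means inhibition above about 50% at the single test dose, limit read from the data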;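 further: plate controls were DMSO with enzyme for no effect and no enzyme buffer wells for full effect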
# SENP8 conf: SENP8 protease inhibitors, retest, confirmation, biochemical, luminescence, single concentration | shares compounds with SENP7 block | AID 488912, 2010 | Recombinant SENP8, Z-RLRGG-aminoluciferin luminescence, 60 min | inhibition, % at 12.5 µM | hit rate 40% among 6,200;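 active means mean inhibition across replicates above about 50%, limit read from the data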
# SENP6 confirm: SENP6 protease inhibitors, confirmation, biochemical, luminescence, single concentration. AID 488915, 2010. shares compounds with SENP7 block. hit rate 58% among 6,200. recombinant SENP6, Z-RLRGG-aminoluciferin luminescence. inhibition, % at 12.5 µM
# SENP7 conf: SENP7 protease inhibitors, retest, confirmation, biochemical, luminescence, single concentration | shares compounds with SENP7 block | recombinant SENP7, Z-RLRGG-aminoluciferin luminescence, 40 min | inhibition, % at 12.5 µM | hit rate 69% among 6,200 | AID 488917, 2010
# Casp3 select: caspase-3 protease inhibitors, confirmation, selectivity assay for SENP inhibitor project, biochemical, single concentration; hit rate 60% among 6,200; inhibition, % at 12.5 µM; shares compounds with SENP7 block; purified caspase-3, Z-DEVD-aminoluciferin luminescence, 60 min; AID 488918, 2010;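 active means mean inhibition above about 50%, limit read from the data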;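 further: plate controls were enzyme with DMSO for no effect and wells without caspase-3 for full effect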
# Target sequence (P42574 28-227 limits assumed): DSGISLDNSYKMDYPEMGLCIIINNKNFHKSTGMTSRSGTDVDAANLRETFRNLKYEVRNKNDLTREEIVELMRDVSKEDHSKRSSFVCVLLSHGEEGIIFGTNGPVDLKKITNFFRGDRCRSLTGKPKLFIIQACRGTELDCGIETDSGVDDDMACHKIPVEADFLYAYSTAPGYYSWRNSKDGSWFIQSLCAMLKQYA
# SENP luc ctr: interferes with luciferase luminescence in SENP counter-screen. AID 488919. hit rate 39% among 6,200. inhibition, % at 12.5 µM. Pre-incubated SENP8/Z-RLRGG-aminoluciferin, luciferase luminescence interference. shares compounds with SENP7 block;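 active means mean inhibition above about 50% when retested at one dose, limit read from the data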;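 further: plate controls were DMSO wells with completed reaction for no effect and substrate without enzyme for full effect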
# * = called active by the depositor; i = inactive; / = not tested or not shown.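 How the source made its calls, unless noted: active means mean inhibition above about 50% in the one-dose retest (limit read from the data); inactive means the rest.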
SMILES,SENP1 inh,Platelet DG rel,SENP8 block-1,SENP6 inh,SENP8 block-2,SENP7 block,SENP8 conf,SENP6 confirm,SENP7 conf,Casp3 select,SENP luc ctr
Cc1ccc(/C(N)=N/OC(=O)c2ccc(Cl)cc2Cl)cc1,2,-1,49,79*,5,64*,33,50*,84*,47,59*
CN(C)S(=O)(=O)Oc1cccc(C(=O)Nc2ccc(Cl)c(Cl)c2)c1,-2,-2,55*,64*,5,38,11,67*,86*,15,10
COc1ccc2nc(SCC(N)=O)[nH]c2c1,-1,-1,5,-1,13,10,/,/,/,/,/
Cc1[nH]n(-c2ccc([N+](=O)[O-])cc2)c(=O)c1C=NCCN1CCN(C(=O)C(C)C)CC1,1,3,62*,85*,25,78*,23,28,39,48,43
O=C(Nc1ccc(Br)cc1)Nc1ccccc1Cl,2,2,68*,81*,19,94*,-2,68*,90*,38,3
c1cncc(-c2nc(-c3ccc4c(c3)OCCO4)cs2)c1,1,4,80*,79*,-97,83*,3,81*,97*,72*,80*
O=C(/C=C/Nc1ccc(F)c(Cl)c1)c1ccco1,-47,5,45,70*,-378,27,67*,66*,88*,56*,14
Cc1cc(C)c(O)c(-c2cc(C(=O)Nc3cccnc3)[nH]n2)c1,1,13,30,68*,31,25,14,14,73*,18,36
O=C(Nc1ccc(F)cc1F)c1cc2ccccc2oc1=O,3,0,7,28,17,63*,7,6,46,54*,23
CN(C)c1ccc(/C=C/C(=O)c2cccc(Br)c2)cc1,-23,-5,18,52*,-38,27,37,38,28,21,13
O=C(/C=C/c1ccc(Br)cc1)c1ccco1,0,1,-14,-9,17,-8,/,/,/,/,/
Cc1cccc(NCc2nc3ccccc3n2Cc2ccccc2)c1,3,-2,23,58*,-1,27,29,26,58*,25,35
O=C(O)c1ccc(COc2ccc3c4c(c(=O)oc3c2)CCC4)o1,-2,-2,91*,82*,-193,93*,94*,95*,100*,65*,94*
CC(C)(C)C(=O)Nc1sc(-c2ccccc2)cc1C(=O)O,3,6,19,58*,-194,30,39,30,70*,40,52*
Oc1ccc(-c2nc3ccccc3s2)c(O)c1,-7,16,88*,97*,-419,86*,95*,94*,101*,75*,78*
CCOC(=O)c1c(NC(=O)CN2CCN(c3cccc(Cl)c3)CC2)sc(C)c1C,1,/,/,/,13,/,/,/,/,/,/
CCCSc1nc(-c2ccccc2)cc(C(F)(F)F)c1C#N,1,11,-1,-4,-265,5,/,/,/,/,/
CSc1ccc(/C=C/C(=O)NC(=O)c2ccccc2O)cc1,-8,1,79*,93*,-392,48,22,15,10,5,18
O=C(O)c1ccc(N2C(=O)/C(=C/C=C/c3ccccc3)SC2=S)cc1,7,-3,1,6,13,2,/,/,/,/,/
CCOC(=O)Cn1c(-c2ccc(Cl)nc2)nc2ccccc21,0,-6,9,-10,-40,0,/,/,/,/,/
CCCCCCN1C[C@H](n2cc(C3CC3)nn2)[C@@H](O)C[C@@H]1c1ccc(C)cc1,-3,/,/,/,2,/,/,/,/,/,/
CC(=O)Oc1ccc2c(=O)c(Oc3ccccc3[N+](=O)[O-])coc2c1,0,-2,-2,-6,23,1,/,/,/,/,/
O=C(c1ccccc1)c1cc2ccccc2oc1=O,-1,-3,0,16,23,6,/,/,/,/,/
N#Cc1ccccc1OCC(=O)NNC(=O)CNC(=O)c1cccc(Br)c1,3,/,-1,0,0,3,/,/,/,/,/
Cc1ccc(-n2c(C)n[nH]c2=S)cc1,2,-3,/,/,-3,/,/,/,/,/,/
SMILES,SENP1 inh,Platelet DG rel,SENP8 block-1,SENP6 inh,SENP8 block-2,SENP7 block,SENP8 conf,SENP6 confirm,SENP7 conf,Casp3 select,SENP luc ctr
O=C(c1cccc([N+](=O)[O-])c1)N(c1ccccn1)c1ccccn1,-4,-2,-14,-24,12,-10,/,/,/,/,/
CC(SCC(=O)Nc1ccccc1)c1nc2ccccc2c(=O)[nH]1 (centres undefined),2,4,8,-6,-8,-4,/,/,/,/,/
COc1cccc(CNC(=O)C2CCN(S(=O)(=O)c3ccc(F)cc3)CC2)c1,1,-3,/,/,16,/,/,/,/,/,/
Fc1ccc(OCc2cc(-c3ccccc3)no2)cc1,2,1,1,5,-1,20,/,/,/,/,/
c1ccc(C2Nc3cccc4cccc(c34)N2)cc1,5,0,2,6,-4,12,/,/,/,/,/
O=C(Nc1nc2c(F)cc(F)cc2s1)c1ccc([N+](=O)[O-])o1,-9,3,69*,73*,6,32,-24,-13,-3,-5,-3
